Laboratory results from publication PMC5933427 (Chemical Science, 2016).

Columns and labels:
HeLa = test: MTT cytotoxicity assay; format: cell-based, human; settings: read-out: IC50 HeLa, 48 h
Summary of the method: (§1)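 Cancer lines and normal LO2 cells were incubated with test compound for 48 h before viability was assessed. IC50 values reported as means ± SD.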

MDB-MA-231 = test: MTT cytotoxicity assay; format: cell-based, human; settings: read-out: IC50 MDB-MA-231, 48 h
Summary of the method: as §1

[1] = test system: cisplatin-resistant A549 (A549R); test: MTT cytotoxicity assay; format: cell-based, human; settings: for IC50: read-out: IC50 A549R, 48 h, MTT; for cross-resistance with cisplatin: cisplatin-resistant A549R cells
Summary of the method: as §1

A549 = test: MTT cytotoxicity assay; format: cell-based, human; settings: 48 h; for IC50: read-out: IC50 A549, MTT
Summary of the method: as §1

LO2 = test: MTT cytotoxicity assay; format: cell-based; settings: read-out: IC50 LO2, 48 h, human normal liver cells
Summary of the method: as §1

PC3 = test: MTT cytotoxicity assay; format: cell-based, human; settings: read-out: IC50 PC3, 48 h
Summary of the method: as §1

A549 cells [2] = test: Intracellular ATP quantification; format: cell-based, human; settings: for impact on intracellular ATP levels: A549, 6 h, versus control cells; for intracellular ATP level: A549, 10 μM, 6 h, control 86.3 ± 1.0 nM
Summary of the method: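 A549 cells exposed for 6 h to vehicle or to test compound across several concentrations. Intracellular ATP content measured and reported in nM, relative to vehicle-treated control cells.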

[3] = Lipophilicity, shake-flask log Po/w; format: physicochemical; settings: octanol/water
[4] = target: bovine serum albumin (BSA) (Bos taurus, UniProt P02769); test: Emission enhancement upon binding with BSA; settings: molar ratio BSA : Ir(III) 8 : 1
A549 cells [5] = test: Microarray gene chip analysis; format: cell-based, human; settings: A549, 3 μM, 24 h
[6] = test system: caspase-3/7 in A549 cells; test: Caspase-3/7 activity, Caspase-Glo assay; format: cell-based, human; settings: A549, 10 μM, 12 h
A549 cells [7] = test: MMP analysis, JC-1 flow cytometry; format: cell-based, human; settings: A549, 10 μM, 6 h, control 6.6 ± 0.7%
[8] = Stability of complex 2 by 1H NMR; format: physicochemical; settings: DMSO-d6/D2O (v/v, 7/3), 37 °C
A549/LO2 coculture = test: Co-culture model of A549 and LO2 cells, annexin V/PI; format: cell-based, human; settings: 10 μM, 24 h, A549 Hoechst-prelabeled
A549 cells [9] = test: Mitochondrial bioenergetics, Seahorse OCR; format: cell-based, human; settings: for non-mitochondrial respiration: after rotenone/antimycin A; for ATP production (coupled respiration, OCR): oligomycin; for ATP production (coupled respiration, OCR) / basal OCR: versus control
Summary of the method: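 Oxygen consumption rate of treated A549 cells measured on a Seahorse XF24 analyser. Sequential injections: oligomycin 0.75 μM, FCCP 0.6 μM, then rotenone 0.5 μM plus antimycin A 0.5 μM. OCR normalised to protein by BCA assay. Basal respiration = basal OCR minus post-rotenone/antimycin OCR. ATP-linked respiration = basal minus post-oligomycin OCR. Non-mitochondrial respiration = OCR remaining after rotenone/antimycin.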

A549 cells [10] = test: Annexin V/PI double staining, flow cytometry; format: cell-based, human; settings: 24 h; for apoptotic cells: A549, 10 μM, control 1.4 ± 0.02%; for effect of NAC pre-treatment on apoptosis-inducing capability: A549, NAC 10 mM
Summary of the method: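 A549 cells treated with test compound for 24 h, then double-labelled with annexin V and PI and analysed by flow cytometry. Early apoptotic cells scored as annexin V-positive/PI-negative, and late apoptotic/necrotic cells as annexin V-positive/PI-positive. Both fractions were counted as apoptotic.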

A549 cells [11] = test: MTT viability with z-VAD-fmk pretreatment; format: cell-based, human; settings: A549, z-VAD-fmk 50 μM 2 h, then 24 h
A549 cells [12] = test: Cell cycle analysis, PI flow cytometry; format: cell-based, human; settings: A549, 2.5 μM, 24 h; control 57.4 ± 3.1%
A549 cells [13] = test: MTT viability with NAC pretreatment; format: cell-based, human; settings: A549, NAC 10 mM 1 h, then 24 h
A549 cells [14] = test: Intracellular ROS detection, H2DCFDA flow cytometry; format: cell-based, human; settings: A549, 10 μM, 6 h

Sequence of bovine serum albumin (BSA) (P02769 25-607): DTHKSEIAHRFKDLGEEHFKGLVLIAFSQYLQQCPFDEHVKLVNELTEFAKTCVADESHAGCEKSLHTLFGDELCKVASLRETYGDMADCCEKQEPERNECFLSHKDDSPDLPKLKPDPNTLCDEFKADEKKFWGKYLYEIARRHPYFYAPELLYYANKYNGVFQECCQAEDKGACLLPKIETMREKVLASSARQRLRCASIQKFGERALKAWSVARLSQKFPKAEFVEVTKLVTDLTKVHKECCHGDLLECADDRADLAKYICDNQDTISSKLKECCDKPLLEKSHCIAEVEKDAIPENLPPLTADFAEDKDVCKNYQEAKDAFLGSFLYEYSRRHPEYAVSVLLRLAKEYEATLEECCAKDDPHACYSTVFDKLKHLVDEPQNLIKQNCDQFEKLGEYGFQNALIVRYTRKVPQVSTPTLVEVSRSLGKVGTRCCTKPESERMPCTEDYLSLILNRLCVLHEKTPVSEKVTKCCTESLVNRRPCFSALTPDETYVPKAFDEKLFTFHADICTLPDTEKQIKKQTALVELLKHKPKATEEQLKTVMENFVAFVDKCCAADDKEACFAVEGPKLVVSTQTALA

| Compound | IC50 (HeLa) [µM] | IC50 (MDB-MA-231) [µM] | IC50 [1] [µM] | IC50 (A549) [µM] | IC50 (LO2) [µM] | IC50 (PC3) [µM] | impact on intracellular ATP levels (A549 cells [2]) | Lipophilicity (log Po/w) [3] | increase of caspase-3/7 activity [6] | percentage of cells with mitochondrial membrane depolarization (A549 cells [7]) [%] | intracellular ATP level (A549 cells [2]) [nM] | non-mitochondrial respiration (A549 cells [9]) | ATP production (coupled respiration, OCR) (A549 cells [9]) | basal OCR (A549 cells [9]) | apoptotic cells (A549 cells [10]) [%] | effect of NAC pre-treatment on apoptosis-inducing capability (A549 cells [10]) | cross-resistance with cisplatin [1] | effect of z-VAD-fmk pre-treatment on antiproliferative activity (A549 cells [11]) | percentage of cells in the G0/G1 phase (A549 cells [12]) [%] | effect of NAC pre-treatment on antiproliferative potency (A549 cells [13]) | further results |
| --- | --- | --- | --- | --- | --- | --- | --- | --- | --- | --- | --- | --- | --- | --- | --- | --- | --- | --- | --- | --- | --- |
| N.N.[Cl][Pt][Cl] [Cisplatin, reference compound] | 18.8 ± 1.4 | 27.5 ± 2.5 | 120 ± 6.5 | 22.4 ± 2 | 26.9 ± 1.9 | 23.8 ± 2 |  |  |  |  |  |  |  |  |  |  |  |  |  |  |  |
| F[P-](F)(F)(F)(F)F.OCc1ccnc(-c2cc(CO)ccn2)c1.[Ir+3].[c-]1ccccc1-c1ccccn1.[c-]1ccccc1-c1ccccn1 [Complex 1] | 10 ± 0.9 | 24.5 ± 1.9 | 42.2 ± 2.7 | 24 ± 2 | > 100 | > 100 | not obvious | 0.23 |  |  |  |  |  |  |  |  |  |  |  |  |  |
| ClCc1ccnc(-c2cc(CCl)ccn2)c1.F[P-](F)(F)(F)(F)F.[Ir+3].[c-]1ccccc1-c1ccccn1.[c-]1ccccc1-c1ccccn1 [Complex 2] | 0.52 ± 0.04 | 0.33 ± 0.02 | 0.64 ± 0.04 | 0.4 ± 0.02 | 4.5 ± 0.3 | 1.4 ± 0.1 | significant dose-dependent decrease | 1.28 | approximately 1.6 fold | 85.7 ± 1.7 | 30.2 ± 2.4 | decrease | dose-dependent decrease | decrease | 17.5 ± 0.8 | decreases the apoptosis-inducing capability | not cross-resistant with cisplatin | inhibits the antiproliferative activity | 85.3 ± 4.4 | significantly diminishes | emission enhancement upon binding with BSA [4]: ~11.6 fold; No. of down-regulated genes sets (p< 0.05, FC> 2) (A549 cells [5]): 715; No. of up-regulated genes sets (p< 0.05, FC> 2) (A549 cells [5]): 507; complex invariant (intact) ([8]; 48 h): about 98.5%; complex transformed (hydrolysis of chloromethyl groups) ([8]; 7 days): about 26.2%; selective killing of cancer cells in co-culture (A549/LO2 coculture): most of the A549 cells (blue nuclei) are stained positively by both annexin V and PI, while the LO2 cells are still viable; selectivity for cancerous A549 cells over noncancerous LO2 cells (A549; from IC50 values): ~11 fold; increase of mean fluorescent intensity (MFI) of DCF (A549 cells [14]): approximately 5.5 fold |
| F[P-](F)(F)(F)(F)F.Fc1c[c-]c(-c2ccccn2)c(F)c1.Fc1c[c-]c(-c2ccccn2)c(F)c1.OCc1ccnc(-c2cc(CO)ccn2)c1.[Ir+3] [Complex 3] | 2.7 ± 0.2 | 12.3 ± 1.1 | 17.8 ± 1.4 | 16.8 ± 1.2 | 8.1 ± 0.5 | 38 ± 1.9 | not obvious | 1.09 |  |  |  |  |  |  |  |  |  |  |  |  |  |
| ClCc1ccnc(-c2cc(CCl)ccn2)c1.F[P-](F)(F)(F)(F)F.Fc1c[c-]c(-c2ccccn2)c(F)c1.Fc1c[c-]c(-c2ccccn2)c(F)c1.[Ir+3] [Complex 4] | 1.8 ± 0.1 | 0.66 ± 0.05 | 0.74 ± 0.05 | 0.21 ± 0.02 | 1.5 ± 0.1 | 1.04 ± 0.09 | significant dose-dependent decrease | 2.12 | ~1.7 fold | 82.4 ± 7.6 | 20.2 ± 3.3 | decrease | dose-dependent decrease | decrease | 61.5 ± 1.1 | decreases the apoptosis-inducing capability | not cross-resistant with cisplatin | inhibits the antiproliferative activity | 88.8 ± 5.2 | significantly diminishes | increase of mean fluorescent intensity (MFI) of DCF (A549 cells [14]): ~13.7 fold |
